Reference: article PMC4348351 (Pest management science, 2014)

What was measured:
[1] = system: Anopheles albimanus AChE (An.aAChE); test: AChE inhibition, Ellman assay, An.aAChE; assay type: biochemical; settings: SR = IC50 of mosquito AChE/IC50 of An. gambiae
[2] = system: Anopheles quadrimaculatus AChE (An.qAChE); test: AChE inhibition, Ellman assay, An.qAChE; assay type: biochemical; settings: SR = IC50 of mosquito AChE/IC50 of An. gambiae
[3] = target: Aedes aegypti AChE (Ae.aAChE) (Aedes aegypti, UniProt Q6A2E2); test: AChE inhibition, Ellman assay, Ae.aAChE; assay type: biochemical; settings: SR = IC50 of mosquito AChE/IC50 of An. gambiae
[4] = system: Aedes albopictus AChE (Ae.bAChE); test: AChE inhibition, Ellman assay, Ae.bAChE; assay type: biochemical; settings: SR = IC50 of mosquito AChE/IC50 of An. gambiae
[5] = system: Culex quinquefasciatus AChE (CqAChE); test: AChE inhibition, Ellman assay, CqAChE; assay type: biochemical; settings: SR = IC50 of mosquito AChE/IC50 of An. gambiae
[6] = system: Plutella xylostella AChE (PxAChE); test: AChE inhibition, Ellman assay, PxAChE; assay type: biochemical; settings: for SR PxAChE: SR = IC50 of agricultural insect AChE/IC50 of An.gAChE
[7] = system: Ostrinia nubilalis AChE (OnAChE); test: AChE inhibition, Ellman assay, OnAChE; assay type: biochemical; settings: for SR OnAChE: SR = IC50 of agricultural insect AChE/IC50 of An.gAChE
[8] = target: Drosophila melanogaster AChE (DmAChE) (Drosophila melanogaster, UniProt P07140); test: AChE inhibition, Ellman assay, DmAChE; assay type: biochemical; settings: for SR DmAChE: SR = IC50 of agricultural insect AChE/IC50 of An.gAChE
[9] = system: Musca domestica AChE (MdAChE); assay type: biochemical; settings: for SR MdAChE: SR = IC50 of agricultural insect AChE/IC50 of An.gAChE
[10] = system: Diaphorina citri AChE (DcAChE); test: AChE inhibition, Ellman assay, DcAChE; assay type: biochemical; settings: SR = IC50 of agricultural insect AChE/IC50 of An.gAChE
[11] = system: Apis mellifera AChE (Ap.mAChE); test: AChE inhibition, Ellman assay, Ap.mAChE; assay type: biochemical; settings: for SR Ap.mAChE: SR = IC50 of agricultural insect AChE/IC50 of An.gAChE
[12] = system: An. gambiae; test: Topical toxicity bioassay, An. gambiae; assay type: in vivo, Anopheles gambiae; settings: adult females, 24 hour mortality
In short: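 Anopheline adults, chilled on ice for 1 min, received 200 nL of test compound in 95% ethanol on the abdomen via handheld microapplicator. Five doses × ten insects, three repeats, plus an ethanol-only control. Sugar water was freely available under netting.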

[13] = system: Ae. aegypti; test: Topical toxicity bioassay, Ae. aegypti; assay type: in vivo, Aedes aegypti; settings: adult females, 24 hour mortality
In short: (§1)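 Adult mosquitoes were chilled on ice for 3 min, then 200 nL of test compound in 95% ethanol was applied to the abdomen by handheld microapplicator. Five doses, ten insects each, repeated three times, with an ethanol-only negative control. Insects were held under netting with free access to sugar water.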

[14] = system: Cu. quinquefasciatus; test: Topical toxicity bioassay, Cu. quinquefasciatus; assay type: in vivo, Culex quinquefasciatus; settings: adult females, 24 hour mortality
In short: as §1

[15] = system: O. nubilalis; test: Topical toxicity bioassay, O. nubilalis; assay type: in vivo, Ostrinia nubilalis; settings: for SR (toxicity): Selectivity Ratio = O. nubilalis LD50/An. gambiae LD50; for LD50 (95% CI) O. nubilalis: topical, L2 larvae, 24 hour mortality
In short: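 Lepidopteran larvae were ice-chilled for 3 min before 1 μL of test compound in 95% ethanol was applied to the abdomen with a handheld microapplicator. Five doses, ten larvae per dose, done three times, with an ethanol-only negative control. Food substrate was provided in netted containers.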

[16] = system: mosquito acetylcholinesterases; test: AChE inhibition, statements across mosquito species; assay type: biochemical

SMILES	SR An.aAChE [1]	SR An.qAChE [2]	SR Ae.aAChE [3]	SR Ae.bAChE [4]	SR CqAChE [5]	SR PxAChE [6]	SR OnAChE [7]	SR DmAChE [8]	SR MdAChE [9]	SR DcAChE [10]	SR Ap.mAChE [11]	LD50 (95% CI) An. gambiae [12]	LD50 (95% CI) Ae. aegypti [13]	LD50 (95% CI) Cu. quinquefasciatus [14]	SR (toxicity) [15]	LD50 (95% CI) O. nubilalis [15]	also measured
CNC(=O)Oc1cccc2c1OC(C)(C)O2 [Bendiocarb, bendiocarb]	1.0	0.8	0.7	0.8	1.2	1.3	2	0.2	0.3	0.5	0.3	2 (1–4) aA ng/mg	1 (0.5–3) aA ng/mg	2 (1–4) aB ng/mg	2	4 (2–6) aB ng/mg	fold more potent than 1, PxAChE ([6]; IC50 ratio versus 1): 3 fold; fold more potent than 5, PxAChE ([6]; IC50 ratio, 100 μM value used for 5): 461 fold; SR PxAChE ([6]; listed as bendiocarb): ≤ 7; fold more potent than 1, OnAChE ([7]; IC50 ratio versus 1): 8 fold; fold more potent than 5, OnAChE ([7]; IC50 ratio versus 5): 243 fold; fold more potent than propoxur, DmAChE ([8]; IC50 ratio versus propoxur): 3.9 fold; fold more potent than propoxur, MdAChE ([9]; IC50 ratio versus propoxur): 2.6 fold; fold difference in IC50 versus propoxur, Ap.mAChE ([11]; IC50 ratio versus propoxur): 19 fold; fold more toxic than 1, O. nubilalis ([15]; LD50 ratio versus 1): 24 fold; LD50 (95% CI) O. nubilalis ([15]; listed as bendiocarb): 4 ng/mg
CNC(=O)Oc1cccc2c1OC(C)(C)C2 [Carbofuran, carbofuran]	1.2	0.9	0.9	1.0	2.3	–	–	–	–	–	–	–	–	–	–	–	fold more active than bendiocarb, within each mosquito species ([16]; IC50 ratio versus bendiocarb): about 3 fold; fold more potent than propoxur, within each mosquito species ([16]; IC50 ratio versus propoxur): approximately 10 fold
CNC(=O)Oc1ccccc1OC(C)C [Propoxur]	1.1	1.0	0.8	0.8	1.1	7.5	15	0.2	0.3	2	2	3 (2–4) aA ng/mg	3 (1–4) aA ng/mg	8 (5–11) bA ng/mg	14	42 (34–49) cA ng/mg	SR PxAChE ([6]; listed as propoxur): 7
